Five compounds from ChEMBL document CHEMBL4725444, “Brain Permeable Tafamidis Amide Analogs for Stabilizing TTR and Reducing APP Cleavage” (ACS Med Chem Lett, 2020) can be followed below.

For orientation: IC50 means the concentration that inhibits the measured activity by half. Usually inhibition stands for the percentage by which the read-out fell short of the control.

The source made the active and inactive calls. No cut-off for these calls is given here. Bounds are passed on as bounds.

Data set [1] relates to N2a695. The data set is described as follows: Increase in APP fragmentation in mouse N2a695 cells at 10 uM incubated for 6 hrs by Western blot analysis. Format: functional, cell-based. Summed up:
(§1)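 N2a695 cells (4.0 × 10^5–4.5 × 10^5 cells/mL, 90–95% confluent) treated with 10 μM final compound for 6 h at 37 °C, 5% CO2. Lysates run on SDS-PAGE; membrane fixed with 0.25% glutaraldehyde in PBS, blocked in milk PBST, probed with RU369 (APP C-terminus antibody), HRP secondary, ECL detection; APP-CTF bands quantified versus DMSO control.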
On the technique in general: In western blotting, separated proteins are transferred to a membrane and probed.

The subject of data set [2] is N2a695. The data set is described as follows: Increase in APP-CTF fragmentation in mouse N2a695 cells at 10 uM incubated for 6 hrs by Western blot analysis. Format: functional, cell-based. Summed up: as §1
Data set [3] can be described thus: Inhibition of gamma secretase in mouse N2a695 cells using Sb4 substrate incubated for 3 hrs by ELISA. The following applies: N2a695, 3 h. Background: ELISA stands for enzyme-linked immunosorbent assay.
For data set [4], the system named is N2a695. The data set is described as follows: Effect on TTR-induced amyloid beta aggregation inhibition in mouse N2a695 cells measured for 4 hrs by fluorescence correlation spectroscopic analysis. Format: functional, cell-based.
Data set [5] relates to N2a695. Nature of the data set: Inhibition of amyloid beta aggregation in mouse N2a695 cells measured for 4 hrs by fluorescence correlation spectroscopic analysis. Format: cell-based.
A short description of data set [6]: Plasma concentration in 5XFAD mouse at 50 mg/kg, po measured after 15 days by LC-MS/MS analysis. Format: ADME, organism-based. The settings on record: time 15 day. Summed up:
(§2)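 Dosed via drinking water for 15 days (50 mg/kg) in 3-month-old 5xFAD mice, n = 3. Blood and brain tissue collected on day 15; parent amide and its hydrolysis product tafamidis quantified in plasma and brain extracts by LC-MS/MS.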

Data set [7] can be described thus: Brain concentration in 5XFAD mouse at 50 mg/kg, po measured after 15 days by LC-MS/MS analysis. Format: ADME, organism-based. The settings on record: time 15 day, read-out: Ct. The gist of the method:
as §2

The target of data set [8] is Transthyretin (Homo sapiens) (UniProt P02766). Nature of the data set: Stabilization of recombinant dual FLAG-tagged wild type TTR (unknown origin) in plasma blood at < 30 uM incubated for 48 hrs by ion exchange chromatographic method. Format: cell-free. The settings on record: dose microM <30, time 48.0 hrs.
Data set [9] relates to N2a695. Nature of the data set: Inhibition of amyloid beta 40 production in mouse N2a695 cells at 10 uM incubated for 6 hrs by ELISA relative to control. Format: cell-based. The gist of the method:
(§3)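 Human APP695-expressing N2a695 cells (4.0 × 10^5–4.5 × 10^5 cells/mL, 90–95% confluent) given 10 μM final compound for 6 h at 37 °C, 5% CO2. Media assayed by human Aβ40/Aβ42 sandwich ELISA (Aβ40 media diluted 5–10×, Aβ42 undiluted); levels compared with DMSO vehicle. At least two experiments in duplicate or triplicate.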

The test system of data set [10] is N2a695. Nature of the data set: Inhibition of amyloid beta 42 production in mouse N2a695 cells at 10 uM incubated for 6 hrs by ELISA relative to control. Format: cell-based. Summed up:
as §3

Data set [11] is described as follows: Cytotoxicity against mouse N2a695 cells assessed as reduction in cell viability at 10 uM incubated for 24 hrs by MTT assay. Format: cell-based. The settings on record: n2a695, 24 h. Summed up: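 N2a cells exposed to 10 μM compound for 24 h; viable cell number determined by MTT assay.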
(In general: Tetrazolium dyes change colour on reduction, which living cells bring about.)

A short description of data set [12]: Metabolic stability in mouse liver microsomes assessed as parent compound remaining after 0.5 hrs by LC-MS/MS analysis relative to control. Format: ADME, Microsome. The following applies: read-out: Stabilty. Summed up: (§4)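 Compound at 1 or 10 μM incubated with mouse or human liver microsomes at 25 °C for 30 and 60 min; remaining parent quantified by LC-MS/MS.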

Data set [13] can be described thus: Metabolic stability in CD1 mouse liver microsomes assessed as parent compound remaining at 10 uM measured after 0.5 hrs by LC-MS/MS analysis relative to control. Format: ADME, Microsome. The settings on record: read-out: Stabilty. Summed up: as §4
Data set [14] in a line: Metabolic stability in CD1 mouse liver microsomes assessed as parent compound remaining at 1 uM measured after 1 hr by LC-MS/MS analysis relative to control. Format: ADME, Microsome. The settings on record: read-out: Stabilty. Summed up:
as §4

Data set [15] is described as follows: Metabolic stability in CD1 mouse liver microsomes assessed as parent compound remaining at 10 uM measured after 1 hr by LC-MS/MS analysis relative to control. Format: ADME, Microsome. The following applies: read-out: Stabilty. Summed up: as §4
Data set [16] in a line: Metabolic stability in human liver microsomes assessed as parent compound remaining at 1 uM measured after 0.5 hrs by LC-MS/MS analysis relative to control. The following applies: read-out: Stabilty. Format: ADME, Microsome. Summed up: as §4
The nature of data set [17]: Metabolic stability in human liver microsomes assessed as parent compound remaining at 1 uM measured after 1 hr by LC-MS/MS analysis relative to control. Format: ADME, Microsome. The settings on record: read-out: Stabilty. The gist of the method:
as §4

Turning to `O=C(O)c1ccc2nc(-c3cc(Cl)cc(Cl)c3)oc2c1` [TAFAMIDIS], the outcome in the data set on N2a695 [1], in the data set on N2a695 [2] and with N2a695 [4] was inactive. Besides, in data set [3], the IC50 is > 30 µM. Moreover, the inhibition entry in the data set on N2a695 [5] was “inactive”. The concentration at 360 h amounted to 5800 nM in [6] and 223 ng/g in [7]. Moreover, in data set [8], the result was Active. Moreover, the Stability result in data set [8] is “Stable”.

Regarding `O=C(c1ccc2nc(-c3ccc(C(F)(F)F)cc3)oc2c1)N1CCNCC1`, the inhibition with N2a695 [9] and in the data set on N2a695 [10] was 30% in each case. Further, in data set [11], the Activity entry is listed as “Toxic”. For the same compound, the outcome with N2a695 [1] and with N2a695 [2] was Active.

For `CN(C)CCNC(=O)c1ccc2nc(-c3ccc(C(F)(F)F)cc3)oc2c1`, the inhibition in the data set on N2a695 [9] and in the data set on N2a695 [10] was 30% in each case. Besides, the outcome in the data set with N2a695 [1] and with N2a695 [2] was Active.

Take `O=C(NC1CCNCC1)c1ccc2nc(-c3cc(Cl)cc(Cl)c3)oc2c1`: the inhibition with N2a695 [9] and in the data set on N2a695 [10] was 30% throughout. In addition, the Activity entry in data set [11] is “Toxic”. The outcome in the data set on N2a695 [1] and in the data set on N2a695 [2] was Active.

As to `O=C(c1ccc2nc(-c3cc(Cl)cc(Cl)c3)oc2c1)N1CCNCC1`, the inhibition in the data set on N2a695 [9] and with N2a695 [10] was 30% throughout. Also, the Activity result in data set [11] is given as “Non-Toxic”. Also, the outcome (in the data set with N2a695 [1]; in the data set with N2a695 [2]; in [8]) was Active. The outcome with N2a695 [4] was inactive. Further, the inhibition entry in the data set on N2a695 [5] is “inactive”. In addition, the concentration at 360 h amounted to 80 nM in [6] and 137 ng/g in data set [7]. Moreover, the remaining at 0.5 h, 1 µM in data set [12] stood at 15.1%; in data set [13], 26.7%; in data set [16], 75.4%. Moreover, the values for the remaining at 1 h, 1 µM in data set [14], in data set [15] and in [17] were 2.3%, 1.2% and 70.3%, respectively.
